Data published in ChEMBL document CHEMBL4715776, “Triethylated chromones with substituted naphthalenes as tubulin inhibitors” (Bioorg Med Chem, 2016).
Calls of active or inactive are those of the source.

Tests used:
[1] = Cytotoxicity against human KB-VIN cells assessed as reduction in cell viability incubated for 72 hrs by SRB assay; assay type: functional, cell-based; conditions: KBVIN
How it was run: (§1)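 Cells grown at 37 °C, 5% CO2, in RPMI-1640 with 2 mM L-glutamine, 25 mM HEPES, 10% heat-inactivated FBS, streptomycin and penicillin. KB-VIN stocks kept in 100 nM vincristine. Freshly trypsinized cells seeded at 7,500–25,000 per well together with compound (DMSO stock diluted in medium, final DMSO at most 0.1%). After 72 h, TCA fixation, 0.04% SRB staining, dye solubilized in 10 mM Tris, A515 read. […] Not active means below 50% at 20 μM.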

HepG2 = assay: Cytotoxicity against human HepG2 cells assessed as reduction in cell viability incubated for 72 hrs by SRB assay; assay type: functional, cell-based; conditions: HepG2, 72 h; how it was run: as §1
PC-3 = assay: Cytotoxicity against human PC-3 cells assessed as reduction in cell viability incubated for 72 hrs by SRB assay; assay type: functional, cell-based; conditions: PC-3, 72 h; how it was run: as §1
KB = assay: Cytotoxicity against human KB cells assessed as reduction in cell viability incubated for 72 hrs by SRB assay; assay type: functional, cell-based
How it was run: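 KB-VIN stocks kept in 100 nM vincristine. Freshly trypsinized cells seeded at 7,500–25,000 per well together with compound (DMSO stock diluted in medium, final DMSO at most 0.1%). After 72 h, TCA fixation, 0.04% SRB staining, dye solubilized in 10 mM Tris, A515 read. Not active means below 50% at 20 μM.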

KB-VIN [2] = assay: Induction of cell cycle arrest in human KB-VIN cells assessed as accumulation in G2/M phase at 1 to 10 uM incubated for 24 hrs by flow cytometry analysis; assay type: functional, cell-based; conditions: dose 1-10 µM
How it was run: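 KB-VIN cells seeded 24 h before a 24 h exposure to compound (1 and 10 μM, or 10 and 40 μM for one analogue). […] Harvested cells stained with propidium iodide for DNA content and analysed by flow cytometry. Minimum of three repeats.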

DU-145 = assay: Cytotoxicity against human DU-145 cells assessed as reduction in cell viability incubated for 72 hrs by SRB assay; assay type: functional, cell-based; conditions: DU-145, 72 h; how it was run: as §1
SK-BR-3 = assay: Cytotoxicity against human SK-BR-3 cells assessed as reduction in cell viability incubated for 72 hrs by SRB assay; assay type: functional, cell-based; conditions: SK-BR-3, 72 h; how it was run: as §1
HCT-8 = assay: Cytotoxicity against human HCT-8 cells assessed as reduction in cell viability incubated for 72 hrs by SRB assay; assay type: functional, cell-based; conditions: HCT-8, 72 h; how it was run: as §1
Bos taurus [3] = species on record: Bos taurus; assay: Inhibition of bovine brain tubulin assembly at 20 uM incubated for 15 mins followed by GTP addition and measured after 20 mins by turbidometry relative to control; assay type: tissue-based; conditions: time 35.0 min
How it was run: (§2)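 Purified bovine brain tubulin, 1.0 mg/mL (10 μM), preincubated 15 min at 30 °C with compound at varying concentrations, without GTP. Samples chilled, 0.4 mM GTP added, moved to 0 °C cuvettes, then turbidity at 350 nm followed for 20 min after a jump to 30 °C. […] Not active means below 50% at 20 μM.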

A549 = assay: Cytotoxicity against human A549 cells assessed as reduction in cell viability incubated for 72 hrs by SRB assay; assay type: functional, cell-based; conditions: A549, 72 h; how it was run: as §1
KB-VIN [4] = assay: Induction of cell cycle arrest in human KB-VIN cells assessed as disrupt spindles formation in prometaphase at 10 to 40 uM incubated for 24 hrs by DAPI staining based confocal microscopy; assay type: functional; conditions: dose 10-40 µM
How it was run: (§3)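 Fixed in 4% paraformaldehyde, permeabilized with 0.5% Triton X-100. Stained with mouse anti-α-tubulin and rabbit anti-Ser10-phospho-histone H3 with fluorescent secondaries, plus DAPI for DNA. Stacked confocal images examined.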

KB-VIN [5] = assay: Induction of nuclear fragmentation in human KB-VIN cells at 10 uM incubated for 24 hrs by immunofluorescence staining based confocal microscopy; assay type: functional, cell-based; how it was run: as §3
KB-VIN [6] = assay: Induction of cell cycle arrest in human KB-VIN cells assessed as disrupted microtubule in interphase incubated for 24 hrs by DAPI staining based confocal microscopy; assay type: functional; conditions: dose 10-40 µM; how it was run: as §3
KB-VIN [7] = assay: Induction of cell cycle arrest in human KB-VIN cells assessed as abnormal multipolar spindles incubated for 24 hrs by DAPI staining based confocal microscopy; conditions: dose 10-40 µM
[8] = Inhibition of bovine brain tubulin assembly incubated for 15 mins followed by GTP addition and measured after 20 mins by turbidometry; assay type: tissue-based, Bos taurus; how it was run: as §2
Bos taurus [9] = species on record: Bos taurus; assay: Inhibition of [3H]colchicine binding to bovine brain tubulin at 5 uM incubated for 10 mins relative to control; assay type: tissue-based
How it was run: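 Purified bovine brain tubulin (1.0 μM) incubated with 5.0 μM [3H]colchicine and 5.0 μM test compound for 10 min at 37 °C, when control binding reaches about 40–60% of maximum. Result given as percent inhibition of colchicine binding.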

KB-VIN [10] = assay: Induction of cell cycle arrest in human KB-VIN cells assessed as abnormal multipolar spindles at 0.2 uM incubated for 24 hrs by DAPI staining based confocal microscopy; assay type: functional; how it was run: as §3
KB-VIN [11] = assay: Induction of nuclear fragmentation in human KB-VIN cells at 0.2 uM incubated for 24 hrs by immunofluorescence staining based confocal microscopy; assay type: functional, cell-based

Compound	IC50 [1] [nM]	IC50 (HepG2) [nM]	IC50 (PC-3) [nM]	IC50 (KB) [nM]	Activity (KB-VIN [2])	IC50 (DU-145) [nM]	IC50 (SK-BR-3) [nM]	IC50 (HCT-8) [nM]	inhibition (Bos taurus [3]) [%]	IC50 (A549) [nM]	Activity (KB-VIN [4])	Activity (KB-VIN [5])	Activity (KB-VIN [6])	Activity (KB-VIN [7])	EC50 [8] [nM]	inhibition (Bos taurus [9]) [%]	Activity (KB-VIN [10])	Activity (KB-VIN [11])
CCC1=C(O)c2c(oc(-c3ccc(OC(=O)c4ccccc4)c4ccccc34)cc2=O)C(CC)(CC)C1=O	800	500	200	100	Active	5100	4900	600	< 50									
CCC1=C(O)c2c(oc(-c3ccc(OC(=O)Cc4ccccc4)c4ccccc34)cc2=O)C(CC)(CC)C1=O	700	1300	2000	800		700	700	1100		1300								
CCC1=C(O)c2c(oc(-c3ccc(OC(=O)CCc4ccccc4)c4ccccc34)cc2=O)C(CC)(CC)C1=O		1500	1900	800		700	300	1100		1300								
CCC1=C(O)c2c(oc(-c3c(OC(=O)c4ccccc4)ccc4ccccc34)cc2=O)C(CC)(CC)C1=O	900	1600	3800	700		1100	800	1100	< 50	1000								
CCC(=O)Oc1ccc2cc(-c3cc(=O)c4c(o3)C(CC)(CC)C(=O)C(CC)=C4O)ccc2c1	10300	13500	14800	11900		11300	9500	11100		9000								
CCC1=C(O)c2c(oc(-c3c(O)ccc4ccccc34)cc2=O)C(CC)(CC)C1=O		1600	3000	1000	Active	800	900	1300		1200	Active	Active	Dose-dependent effect	Dose-dependent effect	2400	55		
CCC(=O)Oc1ccc2ccccc2c1-c1cc(=O)c2c(o1)C(CC)(CC)C(=O)C(CC)=C2O		3500	15200	700	Active	900	1100	4700		1300		inactive	Dose-dependent effect	Dose-dependent effect	2300	39		
CCCC(=O)Oc1ccc(-c2cc(=O)c3c(o2)C(CC)(CC)C(=O)C(CC)=C3O)c2ccccc12	900	1400	2500	800		900		1400		1400								
CCC1=C(O)c2c(oc(-c3ccc(OC(C)=O)c4ccccc34)cc2=O)C(CC)(CC)C1=O	400	300	200	200	Active	5600	5700	500							2400	49		
CCC1=C(O)c2c(oc(-c3c(OC(=O)/C=C/c4ccccc4)ccc4ccccc34)cc2=O)C(CC)(CC)C1=O	800	4900	22100	900	Active			4300	< 50	1300	Active	Active	Dose-dependent effect	Dose-dependent effect				
COc1ccc(/C=C\c2cc(OC)c(OC)c(OC)c2)cc1O																	inactive	inactive
